{"data": "Assay results collected from several papers", "target": "Sodium-dependent serotonin transporter (SLC6A4, Homo sapiens, UniProt P31645)", "note": "Lines come from different studies, so protocols differ."}
{"SMILES": "CNC(C)(C)C(=O)c1ccccc1", "effect on": "calcium signal", "action": "agonist", "technique": "fluorescence", "quantity": "EC50", "value": "12.9 µM"}
{"SMILES": "Clc1ccc2c(C3=CCN(CCc4c[nH]c5ccccc45)CC3)c[nH]c2c1", "effect on": "ligand displacement", "technique": "radioligand", "notes": "cell membranes", "quantity": "IC50", "value": "0.0255 µM"}
{"SMILES": "CC(N)CCc1ccccc1Cl (stereo not shown)", "effect on": "transporter uptake", "action": "inhibitor", "technique": "radiometric", "quantity": "Ki", "value": "24 µM"}
{"SMILES": "COc1cc(C(=O)N2CC[C@@H](O)[C@@H](N)C2)cc2nc(-c3cc4ccccc4n3CC3CC3)n(C)c12", "effect on": "transporter uptake", "quantity": "IC50", "value": "50.1 µM"}
{"SMILES": "CN[C@@H](C)C(=O)c1ccccc1", "effect on": "calcium signal", "action": "agonist", "technique": "fluorescence", "quantity": "EC50", "value": "15.3 µM"}
{"SMILES": "OC(c1ccc(F)cc1)C(F)(F)CCN1CCC(O)(c2ccc(Cl)cc2)CC1 (racemic)", "effect on": "ligand displacement", "technique": "radioligand", "quantity": "Ki", "value": "1.99 µM"}
{"SMILES": "CCOC(=O)[C@@]12C[C@@H]1[C@@H](n1cnc3c(NC)nc(C#Cc4ccc(Cl)s4)nc31)[C@H](O)[C@@H]2O", "effect on": "ligand displacement", "technique": "radioligand", "notes": "cell membranes", "quantity": "Ki", "value": "> 10 µM"}
{"SMILES": "Clc1ccc2c(C3CCN(CCc4c[nH]c5ccccc45)CC3)c[nH]c2c1", "effect on": "transporter uptake", "action": "inhibitor", "technique": "radiometric", "quantity": "Ki", "value": "0.053 µM"}
{"SMILES": "C[C@@H](NC(=O)[C@@H](N)Cc1ccc(O)cc1)C(=O)NCC(=O)N[C@@H](Cc1ccccc1)C(=O)N(C)CCC[C@@]1(c2ccc(F)cc2)OCc2cc(C#N)ccc21", "effect on": "ligand displacement", "technique": "radioligand", "quantity": "Ki", "value": "0.28 µM"}
{"SMILES": "CNc1nc(C#Cc2ccc(Br)s2)nc2c1ncn2[C@H]1[C@H](O)[C@H](O)[C@]2(C(=O)OC)C[C@H]12", "effect on": "ligand displacement", "technique": "radioligand", "notes": "cell membranes", "quantity": "Ki", "value": "> 10 µM"}
{"SMILES": "CC(=O)N1C[C@@H](CCN2CC=C(c3c[nH]c4cc(Cl)ccc34)CC2)c2ccccc21", "effect on": "ligand displacement", "technique": "radioligand", "notes": "cell membranes", "quantity": "IC50", "value": "0.0438 µM"}
{"SMILES": "CNc1nc2cc(OCCCCN3CCN(c4cccc(Cl)c4Cl)CC3)ccc2s1", "effect on": "ligand displacement", "technique": "radioligand", "quantity": "Ki", "value": "0.45 µM"}
{"SMILES": "C[C@H](N)Cn1ncc2ccc3c(c21)CCCO3", "effect on": "ligand displacement", "technique": "radioligand", "quantity": "Ki", "value": "62.5 µM"}
